Reference: ChEMBL document CHEMBL1135822, “Novel potent AMPA/kainate receptor antagonists: synthesis and anticonvulsant activity of a series of 2-[(4-alkylsemicarbazono)-(4-amino-phenyl)methyl]-4,5-methylenedioxyphenylacetic acid alkyl esters” (J Med Chem, 2002)

What was measured:
[1] = Protective index as the ratio of TD50 to ED50 (from the clonic phase of the audiogenic seizures).; conditions: for selectivity ratio: read-out: PI
Method in brief: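 Ratio of rotarod TD50 to ED50 from the clonic phase of audiogenic seizures in DBA/2 mice, both after ip dosing.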

[2] = Partition coefficient (logP); assay type: physicochemical; conditions: octanol/water
Method in brief: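 log P calculated with XLOGP 2.0, not measured.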

Mus musculus [3] = organism: Mus musculus; experiment: Anticonvulsant activity against audiogenic seizures in DBA/2 mice in clonic phase.; assay type: functional
Method in brief: (§1)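 DBA/2 mice (8–12 g, 22–25 days), groups of 10, given ip doses of 3.3–200 µmol/kg in 50% DMSO/50% saline. Auditory stimulation 30 min later after 60 s habituation under a dome. Incidence of each seizure phase scored. ED50 by Litchfield–Wilcoxon, at least 32 animals, 95% confidence limits.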

[4] = Anticonvulsant activity against audiogenic seizures in DBA/2 mice in tonic phase; assay type: functional; conditions: Mus musculus; method in brief: as §1
[5] = Toxicity assessed by Rotarod test (locomotor deficit) in mice.; assay type: organism-based; conditions: mouse, in vivo
Method in brief: (§2)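 Male Swiss mice (20–26 g), groups of 10, trained on a 3-cm rotarod at 8 rpm. Tested 30 min after ip dosing; impairment defined as failure to stay on for 2 min. TD50 by Litchfield–Wilcoxon, at least 32 animals, 95% confidence limits.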

Rattus norvegicus [6] = organism: Rattus norvegicus; experiment: Percentage reduction of ATPA evoked currents at a concentration of 100 uM in cerebellar neurons
Mus musculus [7] = experiment: Anticonvulsant activity against KA induced seizures in DBA/2 mice at a dose of 32 mg/kg at CD97 after intraperitoneal administration (95% confidence limits); assay type: functional; conditions: ip
Mus musculus [8] = experiment: Anticonvulsant activity against audiogenic seizures in DBA/2 mice in clonic phase after 15 min intraperitoneal administration (95% confidence limit in parentheses); assay type: functional; conditions: ip, 0.25 h
Method in brief: (§3)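 Time course: DBA/2 mice (8–12 g, 22–25 days) dosed ip in 50% DMSO/50% saline and challenged with sound 15 to 120 min after dosing. Clonic phase scored; ED50 in µmol/kg by Litchfield–Wilcoxon with 95% confidence limits. Between-compound differences at each time by Litchfield–Wilcoxon (*p<0.05, **p<0.01).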

Mus musculus [9] = experiment: Anticonvulsant activity against AMPA induced seizures in DBA/2 mice after intracerebro ventricular administration at the CD97 for clonus (9.7 nmol) (95% confidence limits); assay type: functional; conditions: central
Mus musculus [10] = experiment: Anticonvulsant activity against audiogenic seizures in DBA/2 mice in clonic phase after 120 min intraperitoneal administration (95% confidence limit in parentheses); assay type: functional; conditions: ip, 2 h; method in brief: as §3
Mus musculus [11] = experiment: Anticonvulsant activity against audiogenic seizures in DBA/2 mice in clonic phase after 30 min intraperitoneal administration (95% confidence limit in parentheses)**indicates p<0.01; assay type: functional; conditions: ip, 0.5 h
Method in brief: (§4)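 DBA/2 mice (8–12 g, 22–25 days old), genetically sound-susceptible, groups of 10. Dosed ip (0.1 mL/10 g) as fresh solution in 50% DMSO/50% saline, doses 3.3-200 μmol/kg; auditory stimulation after 60 s habituation under dome, at 30 min (time-course: 15–120 min post-dose).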

[12] = Locomotion assessed by Rotarod test in mice; assay type: organism-based; conditions: mouse, in vivo; method in brief: as §2
Mus musculus [13] = experiment: Anticonvulsant activity against AMPA induced seizures in DBA/2 mice after intracerebro ventricular administration at the CD97 for tonus (11.7 nmol) (95% confidence limits); assay type: functional; conditions: central
Mus musculus [14] = experiment: Anticonvulsant activity against audiogenic seizures in DBA/2 mice in clonic phase after 60 min intraperitoneal administration (95% confidence limit in parentheses)**indicates p<0.01; assay type: functional; conditions: ip, 1 h; method in brief: as §4
Mus musculus [15] = organism: Mus musculus; experiment: Anticonvulsant activity against PTZ induced seizures in swiss mice in clonic phase (95% confidence limits); assay type: functional
Mus musculus [16] = organism: Mus musculus; experiment: Anticonvulsant activity against MES induced seizures in swiss mice in tonic phase (95% confidence limits); assay type: functional
Method in brief: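 Swiss mice dosed ip in 50% DMSO/50% saline, then shocked via ear-clip electrodes (50 mA, 20 ms pulse width, 35 Hz, 400 ms). Protection defined as abolition of tonic hindlimb extension. Four to five doses, 8–10 mice each; ED50 by Litchfield–Wilcoxon with 95% confidence limits.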

Rattus norvegicus [17] = organism: Rattus norvegicus; experiment: Percentage reduction of ATPA evoked currents at a concentration of 100 uM in cerebellar neurons; remark: listed apart in the source
Mus musculus [18] = experiment: Anticonvulsant activity against audiogenic seizures in DBA/2 mice in clonic phase after 90 min intraperitoneal administration (95% confidence limit in parentheses)*indicates p<0.05; assay type: functional; conditions: ip, 1.5 h; method in brief: as §3
Mus musculus [19] = experiment: Anticonvulsant activity against audiogenic seizures in DBA/2 mice in clonic phase after 45 min intraperitoneal administration (95% confidence limit in parentheses)**indicates p<0.01; assay type: functional; conditions: ip, 0.75 h; method in brief: as §4
Rattus norvegicus [20] = organism: Rattus norvegicus; experiment: Percentage reduction of KA (kainate) evoked currents at a concentration of 100 uM in cerebellar neurons
Mus musculus [21] = organism: Mus musculus; experiment: Anticonvulsant activity against audiogenic seizures in DBA/2 mice in tonic phase (95% confidence limit in parentheses); assay type: functional; method in brief: as §4
[22] = Protective index as the ratio of TD50 value to that of ED50 value (from the clonic phase of the audiogenic seizures).; assay type: functional
Method in brief: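 PI = TD50/ED50. TD50 from rotarod (3 cm, 8 rpm; failure to stay on for 2 min) in male Swiss mice 30 min after ip dosing; ED50 from clonic phase of audiogenic seizures in DBA/2 mice 30 min after ip dosing (50% DMSO/saline). Both by Litchfield–Wilcoxon, ≥32 animals each.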

Rattus norvegicus [23] = organism: Rattus norvegicus; experiment: Percentage reduction of KA (kainate) evoked currents at a concentration of 100 uM in cerebellar neurons; remark: listed apart in the source
[24] = Percentage reduction of ATPA evoked currents at a concentration of 100 uM in cerebellar neurons; assay type: functional
Method in brief: (§5)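 Whole-cell voltage clamp of rat cerebellar granule neurons cultured 7 days (7–8-day-old Sprague–Dawley pups; Ara-C 10 µM from 24 h). External solution pH 7.4. KA or ATPA and test agent all applied at 100 µM by Y-tube, DMSO final below 1%. Mean ± SE of at least 10 cells.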

[25] = Percentage reduction of KA (kainate) evoked currents at a concentration of 100 uM in cerebellar neurons; assay type: functional; method in brief: as §5

Compound	selectivity ratio [1]	logP ([2]; read-out: logP)	ED50 (Mus musculus [3]) [µmol/kg]	ED50 [4] [µmol/kg]	TD50 [5] [µmol/kg]	further results
CCNC(=O)N/N=C(\c1ccc(N)cc1)c1cc2c(cc1CC(=O)OCC)OCO2	2.7	3.31	84.4	60.8	227	–
COC(=O)Cc1cc2c(cc1Cc1ccc(N)cc1)OCO2	3.1	2.68	54.3	47.7	169	–
CCCCOC(=O)Cc1cc2c(cc1/C(=N/NC(=O)NCC)c1ccc(N)cc1)OCO2	2.2	4.24	53.1	38.7	117	–
CCCCOC(=O)Cc1cc2c(cc1/C(=N/NC(=O)NC)c1ccc(N)cc1)OCO2	2.7	3.81	66.2	39.8	179	–
CCCCNC(=O)N/N=C(\c1ccc(N)cc1)c1cc2c(cc1CC(=O)OC)OCO2	2.9	3.81	65	38.2	188	–
CNC(=O)NC(=O)Cc1cc2c(cc1C(=O)c1ccc(N)cc1)OCO2	3.4	1.82	39.5	28.9	134	–
CNC(=O)NC(=O)Cc1ccc2c(c1)OCO2	2.5	1.09	87.8	74.4	219	–
Nc1ccc(C2=NNC(=O)Cc3cc4c(cc32)OCO4)cc1	6.3	2.58	–	–	–	Reduction (Rattus norvegicus [6]): 94%
CCNC(=O)N/N=C(\c1ccc(N)cc1)c1cc2c(cc1CC(=O)OC)OCO2	3.7	2.89	30.3	32.8	113	–
CCOC(=O)Cc1cc2c(cc1/C(=N/NC(=O)NC)c1ccc(N)cc1)OCO2	3.3	2.89	28.8	10.9	95.1	–
CCCOC(=O)Cc1cc2c(cc1/C(=N/NC(=O)NCC)c1ccc(N)cc1)OCO2	3.4	3.67	55.5	40.3	187	–
CCNC(=O)N1N=C(c2ccc(N)cc2)c2cc3c(cc2CC1=O)OCO3	3.8	2.41	–	–	134	–
CCCCNC(=O)N1N=C(c2ccc(N)cc2)c2cc3c(cc2CC1=O)OCO3	2.8	3.34	–	–	108	–
CCCOC(=O)Cc1cc2c(cc1/C(=N/NC(=O)NC)c1ccc(N)cc1)OCO2	3.8	3.24	18	8.93	68.5	–
CNC(=O)N/N=C(\c1ccc(N)cc1)c1cc2c(cc1CC(=O)OC)OCO2 (stereo in doubt; 10)	–	–	–	–	–	ED50 (Mus musculus [7]): 16.6 µmol/kg; ED50 (Mus musculus [8]): 24.1 µmol/kg; ED50 (Mus musculus [9]): 13.9 µmol/kg; ED50 (Mus musculus [10]): 36.8 µmol/kg; ED50 (Mus musculus [11]): 7.87 µmol/kg; TD50 [12]: 28.3 µmol/kg; ED50 (Mus musculus [13]): 8.9 µmol/kg; ED50 (Mus musculus [14]): 10.2 µmol/kg; ED50 (Mus musculus [15]): 14.7 µmol/kg; ED50 (Mus musculus [16]): 15.7 µmol/kg; Reduction (Rattus norvegicus [17]): 75%; PI [1]: 3.6; ED50 (Mus musculus [18]): 25.5 µmol/kg; ED50 (Mus musculus [19]): 7.75 µmol/kg; Reduction (Rattus norvegicus [20]): 60%; logP [2]: 2.46; ED50 (Mus musculus [21]): 4.62 µmol/kg
CCCNC(=O)N/N=C(\c1ccc(N)cc1)c1cc2c(cc1CC(=O)OC)OCO2	3.1	3.24	57.1	42.8	177	–
CNC(=O)N/N=C(\c1ccc(N)cc1)c1cc2c(cc1CC(=O)OC)OCO2 (stereo in doubt; 29)	3.7	2.99	10.4	9.51	38.6	–
CNC(=O)N1N=C(c2ccc(N)cc2)c2cc3c(cc2CC1=O)OCO3	–	1.99	–	–	–	TD50 [12]: 48.6 µmol/kg; PI [22]: 3.9; Reduction (Rattus norvegicus [6]): 50%
CC1=NN=C(c2ccc(N)cc2)c2cc3c(cc2C1)OCO3 [GYKI-52466]	2.1	3.51	–	–	–	Reduction (Rattus norvegicus [6]): 45%; Reduction (Rattus norvegicus [23]): 47%
CNC(=O)NC(=O)Cc1cc2c(cc1Cc1ccc(N)cc1)OCO2	3.6	2.23	9.28	7.65	33.3	Reduction [24]: 32%; Reduction [25]: 54%
CCCNC(=O)N1N=C(c2ccc(N)cc2)c2cc3c(cc2CC1=O)OCO3	2.6	2.77	–	–	182	–
